Results gathered from unrelated publications.
Protocols differ between the studies behind these lines.
Target: Wee1-like protein kinase 2 (WEE2, Homo sapiens, UniProt P0C1S8)

`Cc1cc(-n2nc(Cc3cc(F)cc(C(F)(F)F)c3)nc2C)ccc1C(N)=O` gave a remaining binding of 100% (cell-free assay, competition with immobilised ligand; 1 µM).
`CNC(=O)[C@@H]1CC[C@@H](n2c(-c3ccc4cnccc4c3)nc3ccc(C(=O)NCc4cccc(C(N)=O)c4)cc32)C1` has a remaining binding of 100% (binding, competition with immobilised ligand; 1 µM).
For `Nc1ncc2c(n1)-c1c([nH]c3ccc(C#CC4CC4)cc13)CCCC2`, the remaining binding was 98% (binding, competition with immobilised ligand; 1 µM).
The remaining binding of `CCCCN(CCCC)C(=O)CN1C[C@@H](c2cc(OC)c3c(c2)OCO3)[C@H](C(=O)O)[C@H]1CC(C)(C)CCC` is reported as 89.1% (cell-free assay, competition with immobilised ligand; 1 µM).
`N[C@H]1CCN(c2nccc(-c3cnn4ncccc34)n2)C1` gave a remaining binding of 100% (binding; 1 µM).
`COc1cnc(Nc2cccc(S(N)(=O)=O)c2)nc1N1CCN(c2ccccc2)CC1` gave a remaining binding of 96% (binding, competition with immobilised ligand; 1 µM).
`O=C(Nc1c[nH]nc1C(=O)NC1CCNCC1)c1cc(F)cc(F)c1` has a remaining binding of 100% (binding, competition with immobilised ligand; 1 µM).
For `O=C(c1ccc(Nc2nccc(-c3cc4ccccc4s3)n2)cc1)N1CCC(N2CCCC2)CC1`, the remaining binding was 65% (binding, competition with immobilised ligand; 1 µM).
The remaining binding of `COc1ncc2cc3ccccc3nc2c1C#N` is reported as 100% (cell-free assay, competition with immobilised ligand; 5 µM).
`CN(CCCC(F)(F)F)c1nccc(-c2cnn3ncccc23)n1` has a remaining binding of 97% (binding; 1 µM).
With `CNCc1ccccc1-c1csc([C@@H](C)Nc2nc(C)nc3cc(OC)c(OC)cc23)c1` the remaining binding was 100% (cell-free assay, competition with immobilised ligand; 1 µM).
For `O=C(c1ccc(Nc2ncc(Cl)c(-c3cc4ccccc4s3)n2)cc1)N1CCC(N2CCCC2)CC1`, the remaining binding was 27% (binding, competition with immobilised ligand; 1 µM).
`c1cnn2ncc(-c3ccnc(N4CCC45COC5)n3)c2c1` gave a remaining binding of 76% (binding; 1 µM).
`C[C@@H](c1ccc(-n2cnc3c(N)ncnc32)cc1)N1CCc2nn(C)c(Cc3ccccc3)c2C1=O` has a remaining binding of 92% (binding, competition with immobilised ligand; 0.1 µM).
`CN(C)c1nccc(-c2cnn3ncccc23)n1` gave a remaining binding of 100% (binding; 1 µM).
`NS(=O)(=O)c1cc(NC(=O)Cc2ccccc2)ccc1Oc1cccc(Cl)c1` gave a remaining binding of 78% (cell-free assay, competition with immobilised ligand; 1 µM).
With `Cc1cnc(Nc2ccc(C(=O)N3CCC(N4CCCC4)CC3)cc2)nc1-c1cc2ccccc2s1` the remaining binding was 15% (binding, competition with immobilised ligand; 1 µM).
With `COc1cccc(CNC(=O)c2nc3scc(COCc4ccc(C(=O)O)cc4)c3c(=O)[nH]2)c1` the remaining binding was 96.9% (cell-free assay, competition with immobilised ligand; 1 µM).
With `CN(C)c1ncc(F)c(-c2cnn3ncccc23)n1` the remaining binding was 98% (binding; 1 µM).
`FC(F)(F)c1ccc2c(c1)nc(-c1cccnc1)n2C1CC1` gave a remaining binding of 100% (cell-free assay, competition with immobilised ligand; 1 µM).
`C[C@H]1CCN(c2nccc(-c3cnn4ncccc34)n2)C1` gave a remaining binding of 100% (binding; 1 µM).
